Measurements: ChEMBL document CHEMBL1138329, “Pharmacokinetic/pharmacodynamic model-guided identification of hypoxia-selective 1,2,4-benzotriazine 1,4-dioxides with antitumor activity: the role of extravascular transport” (J Med Chem, 2007)

Assays:
HT-29 [1] = experiment: Cytotoxicity against human HT29 cells under hypoxic conditions after 4 hrs; assay type: functional, cell-based; details: HT-29, 4 h
SiHa [2] = experiment: Ratio of IC50 for SiHa cells under oxic conditions to hypoxic conditions after 4 hrs; assay type: functional, Homo sapiens
HT-29 [3] = experiment: Ratio of IC50 for HT29 cells under oxic conditions to hypoxic conditions after 4 hrs; assay type: functional, Homo sapiens
SiHa [4] = experiment: Cytotoxicity against human SiHa cells under hypoxic conditions after 4 hrs; assay type: functional, cell-based
[5] = Solubility in culture medium in presence of 5% fetal calf serum; assay type: physicochemical; details: culture medium with 5% fetal calf serum
HT-29 [6] = experiment: Effect on human HT29 cells under hypoxic conditions assessed as drug level causing 10% clonogenic survival; assay type: functional
Summary of the method: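 HT29 suspensions (1 or 2 × 10^6 cells/mL) in serum-free medium were stirred under 5% CO2/95% N2 for 90 min. Drug was added from deoxygenated DMSO stock at a level giving about 10% survival at 1 h, and samples were taken up to 3 h. Clonogenic survival (14 days, methylene blue) was fitted with the HPLC concentration–time data, and the 10% survival exposure was interpolated.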

HT-29 [7] = experiment: Diffusion coefficient, D in HT29 multicellular layers; assay type: ADME, cell-based; details: human
Summary of the method: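 HT29 multicellular layers were grown 3 days on collagen-coated Teflon membranes, equilibrated 60 min under 95% O2/5% CO2 at 37 °C, then placed in a diffusion chamber. Donor and receiver were sampled up to 5 h and assayed by HPLC. D came from fitting both profiles to a Fickian model with membrane and MCL in series, corrected by support-only Ds.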

Mus musculus = experiment: Toxicity in ip dosed CD1 mouse; assay type: organism-based; details: in vivo
Summary of the method: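 MTD in CD-1 homozygous nude mice after single i.p. doses (HCl salts in saline, 5% DMSO/saline or lactate buffer pH 4.0), escalated in 1.33-fold increments. MTD taken as the highest dose causing no death, no body weight loss >15% and no other severe morbidity in any of 6 mice.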

[8] = Half life in CD1 mouse at 1000 umol/kg, ip; assay type: ADME, organism-based; details: in vivo
Summary of the method: (§1)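 Single i.p. dose to CD-1 homozygous nude mice, drug as HCl salt in 0.9% saline, 5% DMSO/saline or lactate buffer (pH 4.0). Plasma total drug measured by HPLC at 75 or 100% of MTD (MTD from 1.33-fold dose steps, 6 mice). Noncompartmental analysis gave AUC, Cmax and t1/2.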

HT-29 [9] = experiment: Antitumor activity against human HT29 cells implanted in CD1 mouse at 1000 umol/kg, ip administered 5 mins after irradiation by excision assay relative to radiation alone; assay type: functional
Summary of the method: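 Hypoxic-cell excision assay in HT29 xenografts in CD-1 homozygous nude mice. Mice received 20 Gy γ radiation to sterilize oxic tumor cells, then a single i.p. drug dose (HCl salt in saline, 5% DMSO/saline or pH 4.0 lactate buffer) 5 min later. Tumors excised at 18 h and plated for clonogens/g. Log cell kill = log(clonogens/g, radiation only) − log(clonogens/g, radiation plus drug).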

[10] = Cmax in CD1 mouse at 1000 umol/kg, ip; assay type: ADME, organism-based; set-up: dose 1000 umol/kg, route intraperitoneal; details: in vivo; summary of the method: as §1
HT-29 [11] = experiment: Antitumor activity against human HT29 cells implanted in CD1 mouse assessed as clonogenic survival at 1000 umol/kg, ip after 18 hrs relative to control; assay type: functional
Summary of the method: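 HT29 xenografts in CD-1 homozygous nude mice; single i.p. dose of drug alone, formulated as the HCl salt in 0.9% saline, 5% DMSO/saline or lactate buffer (pH 4.0). Tumors excised 18 h later, dissociated to single-cell suspensions and plated. Clonogens/g of tumor counted; surviving fraction = treated/control clonogens/g.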

[12] = Cmax in CD1 mouse at 750 umol/kg, ip; assay type: ADME, organism-based; set-up: dose 750 umol/kg, route intraperitoneal; details: in vivo; summary of the method: as §1
[13] = Half life in CD1 mouse at 750 umol/kg, ip; assay type: ADME, organism-based; details: in vivo; summary of the method: as §1
[14] = AUC in CD1 mouse at 750 umol/kg, ip; assay type: ADME, organism-based; details: plasma; summary of the method: as §1
[15] = Half life in CD1 mouse at 316 umol/kg, ip; assay type: ADME, organism-based; details: in vivo; summary of the method: as §1
[16] = Cmax in CD1 mouse at 316 umol/kg, ip; assay type: ADME, organism-based; set-up: dose 316 umol/kg, route intraperitoneal; details: in vivo; summary of the method: as §1
[17] = AUC in CD1 mouse at 316 umol/kg, ip; assay type: ADME, organism-based; details: plasma; summary of the method: as §1

COc1ccc2c(c1)[n+]([O-])c(NCCN1CCOCC1)n[n+]2[O-]
IC50 (HT-29 [1]): 103 µM
Ratio IC50 (SiHa [2]): 70
Ratio IC50 (HT-29 [3]): >39
IC50 (SiHa [4]): 40.9 µM
solubility [5]: 48 mM

COc1ccc2c(c1)[n+]([O-])c(NCCCN1CCOCC1)n[n+]2[O-]
IC50 (HT-29 [1]): 22 µM
Ratio IC50 (SiHa [2]): 447
Ratio IC50 (HT-29 [3]): >8
IC50 (SiHa [4]): 10.2 µM
Activity (HT-29 [6]): 149.7 µM·h
solubility [5]: > 44 mM

CC(C)c1ccc2c(c1)[n+]([O-])c(NCCN1CCOCC1)n[n+]2[O-]
IC50 (HT-29 [1]): 45.1 µM
Ratio IC50 (SiHa [2]): 33
Ratio IC50 (HT-29 [3]): 14
IC50 (SiHa [4]): 15.5 µM
Activity (HT-29 [6]): 217.8 µM·h
solubility [5]: 30 mM

CCCN(CCC)CCNc1n[n+]([O-])c2ccc(Cl)cc2[n+]1[O-]
IC50 (HT-29 [1]): 0.6 µM
Ratio IC50 (SiHa [2]): 21
Ratio IC50 (HT-29 [3]): 9
IC50 (SiHa [4]): 0.3 µM
solubility [5]: 0.6 mM

[O-][n+]1nc(NCCN2CCCCC2)[n+]([O-])c2ccccc21
IC50 (HT-29 [1]): 1.8 µM
Ratio IC50 (SiHa [2]): 55
Ratio IC50 (HT-29 [3]): 24
D (HT-29 [7]): 7.23e-07 cm²/s
IC50 (SiHa [4]): 1.1 µM
Activity (HT-29 [6]): 2.8 µM·h
solubility [5]: > 49 mM

CC1CCCC(C)N1CCNc1n[n+]([O-])c2ccccc2[n+]1[O-] (centres undefined)
IC50 (HT-29 [1]): 2.2 µM
Ratio IC50 (SiHa [2]): 41
Ratio IC50 (HT-29 [3]): 15
D (HT-29 [7]): 6.81e-07 cm²/s
IC50 (SiHa [4]): 0.9 µM
Activity (HT-29 [6]): 5.7 µM·h
solubility [5]: 48 mM

CCCN(CCC)CCNc1n[n+]([O-])c2ccc(C(C)(C)C)cc2[n+]1[O-]
IC50 (HT-29 [1]): 8.3 µM
Ratio IC50 (SiHa [2]): 35
Ratio IC50 (HT-29 [3]): 18
D (HT-29 [7]): 1.75e-06 cm²/s
IC50 (SiHa [4]): 3.8 µM
Activity (HT-29 [6]): 66.6 µM·h
solubility [5]: 32 mM

Cc1ccc2c(c1)[n+]([O-])c(N)n[n+]2[O-]
IC50 (HT-29 [1]): 12.9 µM
MTD (Mus musculus): 1000 µmol/kg
half-life [8]: 34.1 min
Ratio IC50 (HT-29 [3]): 36
D (HT-29 [7]): 5.43e-07 cm²/s
LCK (HT-29 [9]): 2.16
Cmax [10]: 198 µM
Activity (HT-29 [6]): 61.9 µM·h
solubility [5]: 3 mM
LCK (HT-29 [11]): 0.39

CN(C)CCNc1n[n+]([O-])c2ccccc2[n+]1[O-]
IC50 (HT-29 [1]): 0.7 µM
Ratio IC50 (SiHa [2]): 157
Ratio IC50 (HT-29 [3]): 80
IC50 (SiHa [4]): 0.2 µM
Activity (HT-29 [6]): 3.2 µM·h
solubility [5]: 50 mM

Cc1ccc2c(c1)[n+]([O-])c(NCCN1CCOCC1)n[n+]2[O-]
Cmax [12]: 132 µM
IC50 (HT-29 [1]): 21.8 µM
half-life [13]: 15.4 min
MTD (Mus musculus): 1000 µmol/kg
Ratio IC50 (SiHa [2]): 86
AUC [14]: 86.8 µM·h
Ratio IC50 (HT-29 [3]): 55
D (HT-29 [7]): 4.52e-07 cm²/s
IC50 (SiHa [4]): 8.3 µM
Activity (HT-29 [6]): 134 µM·h
solubility [5]: > 46 mM

CCN(CC)CCNc1n[n+]([O-])c2ccc(C(C)C)cc2[n+]1[O-]
IC50 (HT-29 [1]): 2 µM
Ratio IC50 (SiHa [2]): 113
Ratio IC50 (HT-29 [3]): 122
IC50 (SiHa [4]): 0.8 µM
Activity (HT-29 [6]): 18.6 µM·h
solubility [5]: 45 mM

CCCN(CCC)CCNc1n[n+]([O-])c2ccc(C(C)C)cc2[n+]1[O-]
IC50 (HT-29 [1]): 4.4 µM
Ratio IC50 (SiHa [2]): 65
Ratio IC50 (HT-29 [3]): 35
IC50 (SiHa [4]): 0.9 µM
Activity (HT-29 [6]): 41.6 µM·h
solubility [5]: 39 mM

COc1ccc2c(c1)[n+]([O-])c(NCCCN1CCC(C#N)C1)n[n+]2[O-] (centres undefined)
IC50 (HT-29 [1]): 40.6 µM
Ratio IC50 (SiHa [2]): 36
Ratio IC50 (HT-29 [3]): 41
IC50 (SiHa [4]): 31.9 µM
Activity (HT-29 [6]): 211.4 µM·h
solubility [5]: 47 mM

CCOc1ccc2c(c1)[n+]([O-])c(NCCCN1CCOCC1)n[n+]2[O-]
IC50 (HT-29 [1]): 18 µM
Ratio IC50 (SiHa [2]): 140
Ratio IC50 (HT-29 [3]): 52
IC50 (SiHa [4]): 7.6 µM
Activity (HT-29 [6]): 260.6 µM·h
solubility [5]: > 51 mM

COc1ccc2c(c1)[n+]([O-])c(NCCN1CCCCC1)n[n+]2[O-]
IC50 (HT-29 [1]): 10.8 µM
MTD (Mus musculus): 421 µmol/kg
Ratio IC50 (SiHa [2]): 65
Ratio IC50 (HT-29 [3]): 24
IC50 (SiHa [4]): 3 µM
Activity (HT-29 [6]): 38.9 µM·h
solubility [5]: 45 mM
half-life [15]: 24.6 min
Cmax [16]: 26.7 µM
AUC [17]: 20.2 µM·h
